According to ChEMBL document CHEMBL1137100, “Design, synthesis, and antiviral activity of certain 3-substituted 2,5,6-trichloroindole nucleosides” (J Med Chem, 2004):

How the values were obtained:
Human alphaherpesvirus 1 = test: Inhibitory concentration required against herpes simplex virus type-1 (HSV-1) expressed in BSC-1 cells was determined by ELISA assay; type: functional, organism-based; details: Human alphaherpesvirus 1, BSC-1
Outline: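 HSV-1 KOS strain. BSC-1 cells, 10 000 per well in MEM(E) with 10% calf serum, incubated overnight at 37 °C, then drug plus virus at 100 pfu/well, quadruplicate wells, 3 days at 37 °C. Detection with HRP-conjugated rabbit anti-HSV-1 antibody and TMB substrate, stopped with H₂SO₄ after 15 min, absorbance at 450 and 570 nm. IC50 by regression vs log10 concentration; acyclovir as positive control.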

Human betaherpesvirus 5 = test: Inhibitory concentration required against human cytomegalovirus (HCMV) expressed in HFF cells was determined by plaque reduction assay; type: functional, organism-based; details: Human betaherpesvirus 5, HFF
Outline: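 HCMV Towne strain, isolate P₀. HFF monolayers infected with about 100 pfu per cm²; after adsorption, compound (diluted from 10 mg/mL DMSO stock) added at four to eight concentrations in duplicate wells. Incubated 7–10 days at 37 °C, fixed and stained with crystal violet, plaques counted microscopically. IC50 from regression of % plaque reduction vs log10 concentration; ganciclovir as positive control.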

HFF = test: Cytotoxicity produced in stationary HFF cells was determined by microscopic inspection of uninfected cells; type: functional, cell-based; details: Homo sapiens
Outline: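 Uninfected stationary HFF cells inspected microscopically for cytotoxicity, scored at the time of HCMV plaque enumeration (7–10 days at 37 °C), duplicate wells. Compounds from 10 mg/mL DMSO stocks diluted in growth medium. IC50 from linear regression of % inhibition vs log10 concentration.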

[1] = Cytotoxicity against KB cells was determined by crystal violet staining and spectrophotometric quantitation of dye eluted from stained cells; type: functional, cell-based
Outline: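 KB cells seeded at 3000–5000 per well, incubated overnight at 37 °C, then exposed to compound at six to eight concentrations for 48 h at 37 °C in CO₂ (two population doublings). Fixed with 95% ethanol, stained with 0.1% crystal violet, dye eluted with acidified ethanol, read at 570 nm. IC50 by linear regression of % inhibition vs log10 concentration.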

Row | SMILES | IC50 (Human alphaherpesvirus 1) | IC50 (Human betaherpesvirus 5) | IC50 (HFF) | IC50 [1]
1 | CC(=O)OC[C@H]1OC(n2c(Cl)c(C=O)c3cc(Cl)c(Cl)cc32)[C@H](O)[C@@H]1O (some centres not stated) | 20 µM | < 0.1 µM | 32 µM | 35 µM
2 | CC(=O)OC[C@H]1OC(n2c(Br)c(C=O)c3cc(Cl)c(Cl)cc32)[C@H](O)[C@@H]1O (some centres not stated) | 15 µM | 0.32 µM | 32 µM | 40 µM
3 | OC[C@H]1O[C@@H](n2c(Br)nc3cc(Cl)c(Cl)cc32)C(O)[C@@H]1O (single isomer, unassigned) | 130 µM | 0.7 µM | – | > 100 µM
4 | OC[C@H]1O[C@@H](n2c(Cl)nc3cc(Cl)c(Cl)cc32)C(O)[C@@H]1O (single isomer, unassigned) | – | 2.9 µM | – | 210 µM
5 | OC[C@H]1OC(n2c(Cl)c(Cl)c3cc(Cl)c(Cl)cc32)C(O)[C@@H]1O (single isomer, unassigned) | 45 µM | 38 µM | 32 µM | 80 µM
6 | O=Cc1c(Br)n(C2O[C@H](CO)[C@@H](O)C2O)c2cc(Cl)c(Cl)cc12 (single isomer, unassigned) | 20 µM | 0.32 µM | 32 µM | 50 µM
7 | N#Cc1c(Cl)n(C2O[C@H](CO)[C@@H](O)C2O)c2cc(Cl)c(Cl)cc12 (single isomer, unassigned) | 15 µM | 0.55 µM | 32 µM | 65 µM
8 | CCC(=O)c1c(Cl)n(C2O[C@H](CO)[C@@H](O)C2O)c2cc(Cl)c(Cl)cc12 (single isomer, unassigned) | 20 µM | 2.5 µM | > 100 µM | 100 µM
9 | O=C(c1c(Cl)n(C2O[C@H](CO)[C@@H](O)C2O)c2cc(Cl)c(Cl)cc12)C(F)(F)F (single isomer, unassigned) | 15 µM | 6.2 µM | 32 µM | 20 µM
10 | CC(=O)OC[C@H]1OC(n2c(Cl)c(C#N)c3cc(Cl)c(Cl)cc32)C(O)[C@@H]1O (single isomer, unassigned) | 50 µM | 2.5 µM | 32 µM | 70 µM
11 | OC[C@H]1OC(n2c(Cl)c(-c3ccsc3)c3cc(Cl)c(Cl)cc32)C(O)[C@@H]1O (single isomer, unassigned) | 45 µM | 31 µM | > 100 µM | 60 µM
12 | O=CCc1c(Cl)n(C2O[C@H](CO)[C@@H](O)C2O)c2cc(Cl)c(Cl)cc12 (single isomer, unassigned) | > 100 µM | 4 µM | > 100 µM | 70 µM
13 | O=Cc1c(Cl)n(C2O[C@H](CO)[C@@H](O)C2O)c2cc(Cl)c(Cl)cc12 (single isomer, unassigned) | 40 µM | 0.23 µM | 45 µM | 45 µM
14 | CC(=O)c1c(Cl)n(C2O[C@H](CO)[C@@H](O)C2O)c2cc(Cl)c(Cl)cc12 (single isomer, unassigned) | 20 µM | 0.31 µM | > 100 µM | 50 µM
15 | OC[C@H]1OC(n2c(Cl)c(-c3ccco3)c3cc(Cl)c(Cl)cc32)C(O)[C@@H]1O (single isomer, unassigned) | 50 µM | 42 µM | 32 µM | 80 µM
16 | OC[C@H]1OC(n2c(Cl)c(I)c3cc(Cl)c(Cl)cc32)C(O)[C@@H]1O (single isomer, unassigned) | 20 µM | 12 µM | 32 µM | 65 µM
17 | CCC(=O)c1c(Cl)n(C2O[C@H](COC(C)=O)[C@@H](O)C2O)c2cc(Cl)c(Cl)cc12 (single isomer, unassigned) | 15 µM | 3.2 µM | > 100 µM | 100 µM
18 | CC(=O)OC[C@H]1OC(n2c(Cl)c(C(C)=O)c3cc(Cl)c(Cl)cc32)C(O)[C@@H]1O (single isomer, unassigned) | 20 µM | 0.3 µM | 32 µM | 40 µM
19 | CCCC(=O)OC[C@H]1OC(n2c(Cl)c(C=O)c3cc(Cl)c(Cl)cc32)C(O)[C@@H]1O (single isomer, unassigned) | 9 µM | 0.25 µM | 32 µM | 40 µM
20 | Cc1c(Cl)n(C2O[C@H](CO)[C@@H](O)C2O)c2cc(Cl)c(Cl)cc12 (single isomer, unassigned) | 70 µM | 32 µM | 32 µM | > 100 µM
21 | COC(=O)OC[C@H]1OC(n2c(Cl)c(C=O)c3cc(Cl)c(Cl)cc32)C(O)[C@@H]1O (single isomer, unassigned) | 15 µM | 0.2 µM | 32 µM | 50 µM
22 | CCC(=O)OC[C@H]1OC(n2c(Cl)c(C=O)c3cc(Cl)c(Cl)cc32)C(O)[C@@H]1O (single isomer, unassigned) | 10 µM | 0.22 µM | 32 µM | 50 µM
23 | Nc1nc2c(ncn2COC(CO)CO)c(=O)[nH]1 [GANCICLOVIR] | – | – | > 100 µM | > 100 µM
